# Assay results from ChEMBL document CHEMBL3576832, “First Crystal Structures of Mycobacterium tuberculosis 6-Oxopurine Phosphoribosyltransferase: Complexes with GMP and Pyrophosphate and with Acyclic Nucleoside Phosphonates Whose Prodrugs Have Antituberculosis Activity” (J Med Chem, 2015).
# What was measured:
# [1] = Cytotoxicity against human A549 cells assessed as inhibition of cell proliferation incubated for 4 days by Coulter counter based assay
# In short: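 A549 cells seeded at 7500 per well; serially diluted compounds added 24 h later; 4 days at 37 °C; cells trypsinized and counted by Coulter Counter; CC50 (50% proliferation vs untreated) obtained by extrapolation; mean ± SEM of two or three independent tests.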
# [2] = tested on: Mycobacterium tuberculosis; assay: Antimycobacterial activity against Mycobacterium tuberculosis H37Rv […] assessed as inhibition of microbial growth incubated for 5 days by resazurin reduction microplate assay; format: functional; settings: 120 h
# In short: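 H37Rv grown in 7H9 with OADC, 0.5% glycerol, 0.02% tyloxapol at 37 °C to mid-exponential phase (OD600 0.4−0.8), diluted to OD600 0.001 (~2 × 10^4 CFU/mL) in 7H9S with 0.5% DMSO; serially diluted compounds; 5 days at 37 °C, then resazurin plus Tween 80; fluorescence (ex 530/em 580 nm) read 30 h later; MIC50 from signal relative to no-inhibitor minus no-bacteria controls.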
# [3] = Selectivity index, ratio of CC50 for human A549 cells to MIC50 for Mycobacterium tuberculosis H37Rv […]; format: functional
# In short: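 Selectivity index computed as CC50 in A549 cells divided by MIC50 against H37Rv.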
# [4] = Selectivity index, ratio of Ki for human HGPRT to Ki for N-terminal hexa-histidine tagged Mycobacterium tuberculosis HGPRT
# [5] = Inhibition of N-terminal hexa-histidine tagged Mycobacterium tuberculosis HGPRT expressed in Escherichia coli BL-21(DE3) using PRib-PP substrate and guanine
# [6] = biological target: T1, Hypoxanthine-guanine phosphoribosyltransferase (Homo sapiens, UniProt P00492); assay: Inhibition of human HGPRT
# T1 sequence (P00492 whole entry): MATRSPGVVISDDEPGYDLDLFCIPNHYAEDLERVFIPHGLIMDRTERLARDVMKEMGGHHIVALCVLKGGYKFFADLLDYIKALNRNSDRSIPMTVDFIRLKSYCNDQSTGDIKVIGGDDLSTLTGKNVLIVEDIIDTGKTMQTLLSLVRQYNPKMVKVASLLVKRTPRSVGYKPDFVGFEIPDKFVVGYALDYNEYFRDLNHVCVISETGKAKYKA
# [7] = Inhibition of Mycobacterium tuberculosis HGPRT
# [8] = Inhibition of Escherichia coli HGPRT
# [9] = tested on: Mycobacterium tuberculosis; assay: Potency index, ratio of Ki for GMP to Ki for compound against N-terminal hexa-histidine tagged Mycobacterium tuberculosis HGPRT expressed in Escherichia coli BL-21(DE3) using PRib-PP substrate and guanine
structure (smiles),measurement,setting,value
CCOC(=O)[C@H](Cc1ccccc1)NP(=O)(CCOCC(Cn1cnc2c(=O)[nH]cnc21)OCCP(=O)(N[C@@H](Cc1ccccc1)C(=O)OCC)N[C@@H](Cc1ccccc1)C(=O)OCC)N[C@@H](Cc1ccccc1)C(=O)OCC (stereo partly drawn),CC50 at 96 h,[1],90 µM
same,MIC50,[2],15 µM
same,Selectivity Index,[3],>6
O=c1[nH]cnc2c1ncn2CCN(CCN(CCCO)CCP(=O)(O)O)CCP(=O)(O)O,Ratio Ki,[4],14
same,Ki,[5],22.7 µM
same,Ki,[6],1.64 µM
Nc1nc2c(ncn2[C@@H]2O[C@H](COP(=O)(O)O)[C@@H](O)[C@H]2O)c(=O)[nH]1,Ki,[7],20 µM
same,Ki,[8],526 µM
Nc1nc2c(ncn2CCN(CCN(CCO)CCP(=O)(O)O)CCP(=O)(O)O)c(=O)[nH]1,Ki,[5],1.6 µM
same,Ki,[6],0.03 µM
Nc1nc2c(ncn2CCN(CCN(CCP(=O)(O)O)CCP(=O)(O)O)CCP(=O)(O)O)c(=O)[nH]1,Ki,[5],1.6 µM
same,Ki,[6],0.03 µM
O=c1[nH]cnc2c1ncn2CC(COCP(=O)(O)O)COCP(=O)(O)O,Ki,[5],7.7 µM
O=c1[nH]cnc2c1ncn2CCOCCP(=O)(O)O,Ki,[5],18 µM
O=c1[nH]cnc2c1ncn2CC(COCCP(=O)(O)O)OCCP(=O)(O)O (stereo not drawn),Ki,[5],> 50 µM
same,Ki,[6],4 µM
O=c1[nH]cnc2c1ncn2CCN(CCN(CCO)CCP(=O)(O)O)CCP(=O)(O)O,Ki,[5],22.5 µM
same,Ki,[6],0.5 µM
Nc1nc2c(ncn2CC(COCP(=O)(O)O)COCP(=O)(O)O)c(=O)[nH]1,Ki,[5],0.77 µM
same,Ratio Ki,[9],28
CCOC(=O)[C@H](Cc1ccccc1)NP(=O)(COCC(COCP(=O)(N[C@@H](Cc1ccccc1)C(=O)OCC)N[C@@H](Cc1ccccc1)C(=O)OCC)Cn1cnc2c(=O)[nH]c(N)nc21)N[C@@H](Cc1ccccc1)C(=O)OCC,MIC50,[2],11 µM
same,Selectivity Index,[3],>27
Nc1nc2c(ncn2CCN(CCN(CCCO)CCP(=O)(O)O)CCP(=O)(O)O)c(=O)[nH]1,Ratio Ki,[4],400
same,Ki,[5],15.9 µM
same,Ki,[6],0.04 µM
CCOC(=O)[C@H](Cc1ccccc1)NP(=O)(CCN(CCO)CCN(CCn1cnc2c(=O)[nH]c(N)nc21)CCP(=O)(N[C@@H](Cc1ccccc1)C(=O)OCC)N[C@@H](Cc1ccccc1)C(=O)OCC)N[C@@H](Cc1ccccc1)C(=O)OCC,CC50 at 96 h,[1],193 µM
same,MIC50,[2],4.5 µM
same,Selectivity Index,[3],>43
CCOC(=O)[C@H](Cc1ccccc1)NP(=O)(CCN(CCO)CCN(CCn1cnc2c(=O)[nH]cnc21)CCP(=O)(N[C@@H](Cc1ccccc1)C(=O)OCC)N[C@@H](Cc1ccccc1)C(=O)OCC)N[C@@H](Cc1ccccc1)C(=O)OCC,CC50 at 96 h,[1],156 µM
same,MIC50,[2],8 µM
same,Selectivity Index,[3],>19.5
CCOC(=O)[C@H](Cc1ccccc1)NP(=O)(COCC(COCP(=O)(N[C@@H](Cc1ccccc1)C(=O)OCC)N[C@@H](Cc1ccccc1)C(=O)OCC)Cn1cnc2c(=O)[nH]cnc21)N[C@@H](Cc1ccccc1)C(=O)OCC,MIC50,[2],7.5 µM
same,Selectivity Index,[3],>13
O=c1[nH]cnc2c1ncn2CCN(CCOCCP(=O)(O)O)CCP(=O)(O)O,Ki,[5],> 50 µM
CCOC(=O)[C@H](Cc1ccccc1)NP(=O)(CCN(CCN(CCP(=O)(N[C@@H](Cc1ccccc1)C(=O)OCC)N[C@@H](Cc1ccccc1)C(=O)OCC)CCP(=O)(N[C@@H](Cc1ccccc1)C(=O)OCC)N[C@@H](Cc1ccccc1)C(=O)OCC)CCn1cnc2c(=O)[nH]c(N)nc21)N[C@@H](Cc1ccccc1)C(=O)OCC,CC50 at 96 h,[1],> 300 µM
same,MIC50,[2],4.5 µM
same,Selectivity Index,[3],>67
Nc1nc2c(ncn2CCN(CCOCCP(=O)(O)O)CCP(=O)(O)O)c(=O)[nH]1,Ki,[5],1.4 µM
Nc1nc2c(ncn2CC(COCCP(=O)(O)O)OCCP(=O)(O)O)c(=O)[nH]1 (stereo not drawn),Ki,[5],0.69 µM
same,Ratio Ki,[9],28
Nc1nc2c(ncn2CCOCCP(=O)(O)O)c(=O)[nH]1,Ki,[5],1.76 µM
O=c1[nH]cnc2c1ncn2CCN(CCN(CCP(=O)(O)O)CCP(=O)(O)O)CCP(=O)(O)O,Ki,[5],1.13 µM
same,Ki,[6],0.01 µM
CCOC(=O)[C@H](Cc1ccccc1)NP(=O)(CCOCC(Cn1cnc2c(=O)[nH]c(N)nc21)OCCP(=O)(N[C@@H](Cc1ccccc1)C(=O)OCC)N[C@@H](Cc1ccccc1)C(=O)OCC)N[C@@H](Cc1ccccc1)C(=O)OCC (stereo partly drawn),MIC50,[2],9 µM
same,Selectivity Index,[3],>11
CCOC(=O)[C@H](Cc1ccccc1)NP(=O)(CCN(CCN(CCP(=O)(N[C@@H](Cc1ccccc1)C(=O)OCC)N[C@@H](Cc1ccccc1)C(=O)OCC)CCP(=O)(N[C@@H](Cc1ccccc1)C(=O)OCC)N[C@@H](Cc1ccccc1)C(=O)OCC)CCn1cnc2c(=O)[nH]cnc21)N[C@@H](Cc1ccccc1)C(=O)OCC,CC50 at 96 h,[1],28 µM
same,MIC50,[2],4.5 µM
same,Selectivity Index,[3],>6
